From ChEMBL document CHEMBL1123546, “Inhibition of cyclic nucleotide phosphodiesterases from pig coronary artery by benzo-separated analogues of 3-isobutyl-1-methylxanthine” (J Med Chem, 1986)

Experiments:
[1] = biological target: Phosphodiesterase 1 (Homo sapiens, UniProt P54750+Q01064+Q14123); assay: Inhibition of Calmodulin Sensitive Phosphodiesterase 1 from pig coronary artery; assay type: tissue-based, Sus scrofa; details: target entry is the homologue from another species
Summary of the method: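 Media plus intima of porcine coronary artery homogenized in 20 mM Tris-HCl pH 7.5, 2 mM Mg(OAc)2, 1 mM DTT. The soluble fraction was resolved on DEAE-cellulose and peak I was pooled. Assay used 1 μM cGMP with calcium + calmodulin, 30 °C for 30 min, at 10-20% hydrolysis. Analogues were tested at 1-100 μM with 3% final Me2SO. I50 was taken as the concentration giving 50% inhibition of hydrolysis.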

[2] = biological target: cGMP-dependent 3',5'-cyclic phosphodiesterase (Homo sapiens, UniProt O00408); assay: Inhibition of Phosphodiesterase 2 from pig coronary artery; assay type: tissue-based, Sus scrofa; details: target entry is the homologue from another species; read-out: I50
Sequence of cGMP-dependent 3',5'-cyclic phosphodiesterase (O00408 whole entry): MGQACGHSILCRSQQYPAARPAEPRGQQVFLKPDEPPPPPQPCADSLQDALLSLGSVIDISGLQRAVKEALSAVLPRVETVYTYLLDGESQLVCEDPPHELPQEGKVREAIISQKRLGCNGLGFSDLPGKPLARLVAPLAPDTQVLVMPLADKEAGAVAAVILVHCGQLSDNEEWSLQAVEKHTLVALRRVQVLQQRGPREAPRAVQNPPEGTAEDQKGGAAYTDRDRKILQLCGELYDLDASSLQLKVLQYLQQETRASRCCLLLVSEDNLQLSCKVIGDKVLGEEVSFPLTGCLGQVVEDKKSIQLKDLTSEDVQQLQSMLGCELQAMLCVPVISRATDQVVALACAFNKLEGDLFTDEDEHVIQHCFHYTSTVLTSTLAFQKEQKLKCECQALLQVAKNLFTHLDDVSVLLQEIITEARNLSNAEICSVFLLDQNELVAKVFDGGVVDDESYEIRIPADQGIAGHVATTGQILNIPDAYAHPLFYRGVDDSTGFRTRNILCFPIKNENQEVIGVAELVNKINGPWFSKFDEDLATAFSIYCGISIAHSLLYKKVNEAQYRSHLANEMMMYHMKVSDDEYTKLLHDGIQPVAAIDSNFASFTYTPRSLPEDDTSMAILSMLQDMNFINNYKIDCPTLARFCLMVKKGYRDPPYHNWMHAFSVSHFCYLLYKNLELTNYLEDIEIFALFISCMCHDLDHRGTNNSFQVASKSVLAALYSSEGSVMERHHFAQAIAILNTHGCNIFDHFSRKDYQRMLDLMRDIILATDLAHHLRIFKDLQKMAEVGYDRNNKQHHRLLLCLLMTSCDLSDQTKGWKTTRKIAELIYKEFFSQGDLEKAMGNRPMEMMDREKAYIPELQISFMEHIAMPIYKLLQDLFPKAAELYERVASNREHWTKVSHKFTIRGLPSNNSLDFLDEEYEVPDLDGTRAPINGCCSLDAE
Summary of the method: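 Pooled peak II was the enzyme source, taken from DEAE-cellulose fractionation of soluble porcine coronary media plus intima homogenate (20 mM Tris-HCl pH 7.5, 2 mM Mg(OAc)2, 1 mM DTT). Hydrolysis of 1 μM cAMP ran at 30 °C for 30 min, with enzyme dilution set for 10-20% hydrolysis. Analogues were tested at 1-100 μM in 3% final Me2SO. I50 was the concentration giving 50% inhibition.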

Row | Compound | I50 [1] [µM] | IC50 [2] [µM]
1 | CC(C)Cn1c(=O)n(C)c(=O)c2c3c(ccc21)ncn3Cc1ccccc1 | 19 | 14
2 | COCc1nc2cc3c(=O)n(C)c(=O)n(CC(C)C)c3cc2[nH]1 | 36 | > 50
3 | CC(C)Cn1c(=O)n(C)c(=O)c2c3nc[nH]c3ccc21 | 8.4 | 18
4 | CC(C)CCn1c(=O)c2cc3nc[nH]c3cc2n(CC(C)C)c1=O | > 25 | 20
5 | CC(C)Cn1c(=O)n(C)c(=O)c2nc[nH]c21 [ISOBUTYLMETHYLXANTHINE] | 6.3 | 15
6 | CC(C)Cn1c(=O)n(C)c(=O)c2cc3[nH]c(C(C)(C)C)nc3cc21 | 41 | > 50
7 | Cc1nc2cc3c(cc2[nH]1)c(=O)n(C)c(=O)n3CC(C)C | 36 | > 50
8 | CC(C)Cn1c(=O)n(C)c(=O)c2cc3ncn(Cc4ccccc4)c3cc21 | 4.9 | 27
9 | CC(C)Cn1c(=O)n(C)c(=O)c2cc3[nH]cnc3cc21 | 40 | 89
10 | Cc1nc2c(ccc3c2c(=O)n(C)c(=O)n3CC(C)C)[nH]1 | 15 | > 25
11 | COCc1nc2c(ccc3c2c(=O)n(C)c(=O)n3CC(C)C)[nH]1 | 54 | 66
12 | CC(C)Cn1c(=O)n(C)c(=O)c2c3ncn(Cc4ccccc4)c3ccc21 | 20 | 13
13 | CC(C)Cn1c(=O)n(C)c(=O)c2[nH]c(C(C)(C)C)nc21 | 1.8 | 58
14 | COCc1nc2c([nH]1)c(=O)n(C)c(=O)n2CC(C)C | 5.2 | 212
15 | CC(C)CCn1c(=O)c2nc[nH]c2n(CC(C)C)c1=O | 86 | 17
16 | Cc1nc2c([nH]1)c(=O)n(C)c(=O)n2CC(C)C | 1.9 | 68
17 | CC(C)Cn1c(=O)n(C)c(=O)c2c1ncn2Cc1ccccc1 | 4.4 | 108
18 | CC(C)Cn1c(=O)n(C)c(=O)c2cc3c(cc21)ncn3Cc1ccccc1 | 1.2 | 14
19 | CC(C)Cn1c(=O)n(C)c(=O)c2c3nc(C(C)(C)C)[nH]c3ccc21 | > 50 | 44
20 | CC(C)CCn1c(=O)c2c3nc[nH]c3ccc2n(CC(C)C)c1=O | > 25 | 19
